Bioassay records from PubChem.
Most compounds without a hit are left out; they make up all but 3% or so of the library.
TAAR1 antag: antagonists of human TAAR1. CHO RD-HGA16 TAAR1, Fluo-8 calcium fluorescence, antagonist. inhibition, % at 3 µM. actives 1.5% (n = 360,000);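 active = inhibition above a per-plate cutoff, the mean inhibition of test compounds on that plate plus 3 SD, cut at about 49% in these data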;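 note: 0% = DMSO plus EC80 beta-PEA response and 100% = DMSO alone without agonist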
Target sequence (Q96RJ0 whole entry, looked up): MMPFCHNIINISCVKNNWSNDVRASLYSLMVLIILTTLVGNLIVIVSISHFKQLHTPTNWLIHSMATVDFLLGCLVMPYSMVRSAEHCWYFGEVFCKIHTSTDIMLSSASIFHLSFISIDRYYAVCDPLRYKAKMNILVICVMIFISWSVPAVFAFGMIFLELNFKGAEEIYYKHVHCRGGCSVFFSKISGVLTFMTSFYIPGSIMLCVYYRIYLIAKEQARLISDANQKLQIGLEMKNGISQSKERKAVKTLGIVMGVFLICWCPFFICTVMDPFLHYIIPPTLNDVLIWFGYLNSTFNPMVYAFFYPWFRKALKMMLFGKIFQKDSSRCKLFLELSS
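Material: RD-HGA16 CHO cells with stable hTAAR1 and Gα16; Dosing: single nominal final test compound concentration of 3 µM; Schedule: seeding 17-24 h prior, 75-min 37 °C, 30-min RT dye loading; Detection: kinetic Fluo-8 calcium fluorescence measurement; Measure: % inhibition from peak post-agonist over basal fluorescence ratio; Benchmarks: vehicle and agonist controls.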
TAAR1 ag: agonists of human TAAR1; CHO RD-HGA16 TAAR1, Fluo-8 calcium fluorescence; vehicle wells 0%, saturating PEA agonist 100%; actives 0.99% (n = 360,000); Q96RJ0; AID 624467; activation, % at 3 µM;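 active = activation above the mean activation of all test compounds in the run plus 3 SD, cut at about 38% in these data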
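Test system: RD-HGA16 (CHO) cells co-expressing Gα16 and hTAAR1 / Benchmarks: DMSO vehicle as 0%, PEA at EC100 as 100% / Repeats: no replicates (n 1) / Measure: % activation from peak over basal fluorescence ratio, DMSO-to-PEA scaled / Timing: 17-24 h plating, Fluo-8 75 min 37 °C, 30 min RT / Technique: kinetic Fluo-8 calcium fluorescence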
M4 ag: agonists of human muscarinic M4 receptor (CHRM4); P08173; activation, % at 3 µM; actives 0.14% (n = 360,000); CHO-K1 hM4/Gqi5, Fluo-8 calcium fluorescence; vehicle 0%, full acetylcholine response 100%;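 active = activation above the run mean over all test wells plus 3 SD, cut at about 32% in these data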;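 note: peak over basal fluorescence ratio per well then scaled between controls; 0% = DMSO wells and 100% = acetylcholine at EC100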
M4 antag: blocks acetylcholine activation of human M4 receptor. P08173. CHO-hM4 cells, ACh EC80, Fluo-8 calcium fluorescence. inhibition, % at 3 µM. actives 0.73% (n = 360,000). AID 624125;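 active = inhibition above its plate's cutoff, the mean inhibition of sample wells plus 3 SD, cut at about 27% in these data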;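 note: 0% = acetylcholine EC80 with DMSO and 100% = DMSO without agonist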
M4 PAM: positive allosteric modulators of human muscarinic M4 receptor. actives 0.4% (n = 360,000). CHO-K1 hM4/Gqi5, Fluo-8 calcium fluorescence, ACh EC20; 0% = ACh EC20, 100% = maximal ACh. P08173. activation, % at 3 µM;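 active = activation above its plate's cutoff, the mean activation of sample wells plus 3 SD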
TAAR1 nonsel count: nonselective antagonist in TAAR1 antagonist counter-screen; shares compounds with TAAR1 antag; counterscreen cell line, calcium fluorescence, antagonist mode; inhibition, % at 3 µM; actives 77% (n = 2,400); in the data active = inhibition above about 22%;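 note: CHO-Ga16 host cells stimulated with ATP at an EC80 level; 0% = agonist EC80 plus vehicle and 100% = vehicle without agonist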
TAAR1 antag conf: human TAAR1 antagonism, confirmed; shares compounds with TAAR1 antag; TAAR1-expressing cells, fluorescence antagonist read-out; inhibition, % at 3 µM; actives 40% (n = 2,400); AID 651785; in the data active = inhibition above about 49%;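 note: CHO-Ga16 host cells challenged with agonist PEA near its EC80; 0% = agonist at EC80 plus vehicle and 100% = vehicle with no agonist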
Ga16 ag counter: nonselective Ga16 agonist in TAAR1 antagonist counter-screen; AID 651953; actives 18% (n = 2,400); shares compounds with TAAR1 antag; activation, % at 3 µM; Ga16-expressing cells, calcium fluorescence, agonist counterscreen; in the data active = activation above about 12%;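 note: 0% = vehicle wells and 100% = saturating stimulus response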
TAAR1 ag counter: activates human TAAR1 in antagonist counter-screen; actives 2% (n = 2,400); AID 651955; hTAAR1 cell line, fluorescence activation, agonist mode; activation, % at 3 µM; shares compounds with TAAR1 antag; in the data active = activation above about 37%;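 note: CHO cells stably expressing TAAR1 with calcium dye readout; 0% = DMSO vehicle and 100% = full agonist response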
Numbers without * were called inactive.

What do the screens show for `C[C@H]1CN([C@@H](C)CO)C(=O)CCCn2nncc2CO[C@@H]1CN(C)C(=O)Nc1ccccc1F`?
TAAR1 antag: -13.9; TAAR1 ag: 2.5

What do the screens show for `CCC/C=C/c1ccc(CN2C(C(C)C)C(=O)N(Cc3cn(CC4CCCCC4)nn3)CCS2(=O)=O)cc1` (stereo unspecified)?
TAAR1 antag: -12.1; TAAR1 ag: 0.4; M4 ag: 0.4; M4 antag: -9.2; M4 PAM: 2.9

Results for COc1ccc(N2CCN(CC(=O)Nc3ccccc3C(=O)NCc3ccccc3)CC2)cc1 ?
TAAR1 antag: 69.7*; TAAR1 ag: 18.7; M4 ag: 21.1; M4 antag: 13.0; M4 PAM: -4.9; TAAR1 nonsel count: 22.4*; TAAR1 antag conf: 52.4*; Ga16 ag counter: 9.9; TAAR1 ag counter: 25.5

What do the screens show for `Cc1noc(C)c1S(=O)(=O)N(C)C[C@@H]1OCc2cnnn2CCCC(=O)N([C@@H](C)CO)C[C@H]1C`?
TAAR1 antag: -4.6; TAAR1 ag: 0.6; M4 ag: 1.4; M4 antag: -19.5; M4 PAM: 9.6

Results for COc1ccc(Cn2c(C)c(CC(=O)Nc3ccc(Oc4cccnc4)c(C)c3)c3ccccc32)cc1 ?
TAAR1 antag: 23.3; TAAR1 ag: -1.3

Results for COc1cccc(CN2C(=O)[C@H]3Cc4c([nH]c5ccccc45)C(C)(C)N3C2=O)c1 ?
TAAR1 antag: 61.4*; TAAR1 ag: 17.2; M4 ag: 22.4; M4 antag: 10.5; M4 PAM: -3.6; TAAR1 nonsel count: 25.4*; TAAR1 antag conf: 41.5; Ga16 ag counter: 8.8; TAAR1 ag counter: 9.7

Results for CC(C)NC(=O)N(C)C[C@@H]1OCc2cn(nn2)CCCC(=O)N([C@@H](C)CO)C[C@H]1C ?
TAAR1 antag: -1.2; TAAR1 ag: 0.3

How did O=C(O)c1cc(-c2cccnc2)nc2ccc(Br)cc12 do in these assays?
TAAR1 antag: -5.9; TAAR1 ag: 10.2; M4 ag: 0.6; M4 antag: -13.6; M4 PAM: 1.5

Results for Fc1cccc(-c2cc3nc4c(c(N5CCOCC5)n3n2)CCCC4)c1 ?
TAAR1 antag: 49.2*; TAAR1 ag: 6.6; M4 ag: 1.8; M4 antag: -7.5; M4 PAM: 6.2; TAAR1 nonsel count: 18.3; TAAR1 antag conf: 25.9; Ga16 ag counter: 5.2; TAAR1 ag counter: 10.9

How did COc1ccc(-n2nc(C(=O)NCC(=O)Nc3cc(OC)c(OC)c(OC)c3)c3ccccc3c2=O)cc1Cl do in these assays?
TAAR1 antag: 63.7*; TAAR1 ag: 15.1; M4 ag: 17.5; M4 antag: 14.2; M4 PAM: -13.1; TAAR1 nonsel count: 28.4*; TAAR1 antag conf: 47.4; Ga16 ag counter: 7.8; TAAR1 ag counter: 5.8

How did O=C(NCc1ccco1)c1ccc(Cl)c(S(=O)(=O)Nc2ccccc2)c1 do in these assays?
TAAR1 antag: 1.8; TAAR1 ag: 5.8; M4 ag: 1.7; M4 antag: -4.1; M4 PAM: 12.9

Results for O=C(NC(=S)Nc1nc(-c2ccccc2)cs1)c1cccnc1 ?
TAAR1 antag: 11.4; TAAR1 ag: 9.2; M4 ag: 11.5; M4 antag: -2.8; M4 PAM: 0.6

Results for CCOC(=O)c1ccc(NC(=O)COc2ccc(CNCCO)cc2OCC)cc1 ?
TAAR1 antag: 0.7; TAAR1 ag: 4.9; M4 ag: 1.1; M4 antag: 5.3; M4 PAM: -4.0

Results for Nc1nc(NCC2CCCO2)nc(Nc2cccc(Cl)c2)c1[N+](=O)[O-] (stereo unspecified) ?
TAAR1 antag: -16.2; TAAR1 ag: 6.5; M4 ag: 1.4; M4 antag: 1.2; M4 PAM: 5.1

What do the screens show for `Cc1coc(NC(=O)CSc2nc(-c3ccc(Cl)cc3)cc(C(F)(F)F)c2C#N)n1`?
M4 ag: -0.3; M4 antag: -1.2; M4 PAM: 8.7; TAAR1 nonsel count: 7.8; Ga16 ag counter: 1.2

How did O=C(COC(=O)c1cc(=O)c2ccccc2o1)Nc1c(F)c(F)c(F)c(F)c1F do in these assays?
TAAR1 antag: 3.5; TAAR1 ag: -0.1; M4 ag: 0.8; M4 antag: 3.9; M4 PAM: 14.3

Results for CN(C)S(=O)(=O)c1ccc(-c2ccccc2)cc1 ?
TAAR1 antag: 5.2; TAAR1 ag: 28.4; M4 ag: 2.9; M4 antag: -2.4; M4 PAM: -3.9

Results for CCC(C)Nc1nc(-c2cccc(OC)c2O)nc2ccccc12 (stereo unspecified) ?
TAAR1 antag: 57.2*; TAAR1 ag: 18.1; M4 ag: 7.9; M4 antag: -8.4; M4 PAM: -9.4; TAAR1 nonsel count: 21.0; TAAR1 antag conf: 35.8; Ga16 ag counter: 11.1; TAAR1 ag counter: 25.1

What do the screens show for `COc1ccc(-c2cc(C(=O)NCc3ccco3)c3ccccc3n2)cc1`?
TAAR1 antag: 48.8*; TAAR1 ag: 9.4; M4 ag: 8.7; M4 antag: -16.4; M4 PAM: -6.5; TAAR1 nonsel count: 19.5; TAAR1 antag conf: 31.1; Ga16 ag counter: 4.9; TAAR1 ag counter: -0.6

Results for CSCCC(NS(=O)(=O)c1ccc2c(c1)OCCO2)C(=O)N(C)Cc1ccc(F)cc1 (stereo unspecified) ?
TAAR1 antag: 76.4*; TAAR1 ag: 14.8; M4 ag: 18.3; M4 antag: 4.1; M4 PAM: -8.4; TAAR1 nonsel count: 30.6*; TAAR1 antag conf: 62.8*; Ga16 ag counter: 13.2*; TAAR1 ag counter: 12.4

How did COC(=O)c1ccccc1S(=O)(=O)NC(=O)[C@H]1O[C@@H](n2ccc(=O)[nH]c2=O)[C@H](O)[C@@H]1O do in these assays?
TAAR1 antag: -3.2; TAAR1 ag: 0.5

How did Cc1nn(-c2ccccc2)c(C)c1NC(=O)COC(=O)c1ccc(O)cc1O do in these assays?
TAAR1 antag: 75.6*; TAAR1 ag: 21.4; M4 ag: 20.8; M4 antag: 5.8; M4 PAM: -7.6; TAAR1 nonsel count: 29.4*; TAAR1 antag conf: 55.2*; Ga16 ag counter: 10.2; TAAR1 ag counter: 10.9
